Assay results from BindingDB's records for doi:10.1016/j.bmc.2019.03.030 (Northwestern University, 2019).

Target: Sigma non-opioid intracellular receptor 1 (Homo sapiens, UniProt Q99720)
Experiment: Displacement of [3H]-(+)-pentazocine from sigma1 receptor (unknown origin) expressed in HEK293 cell membranes after 120 mins by microbeta scintillation counting method
In short: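 Radioligand binding run by an external screening program; sigma-1 tracer [3H]-pentazocine, sigma-2 tracer [3H]-DTG. Each compound first tested at a single 10 μM concentration. Those giving >50% inhibition were then titrated over a dose range to derive pKi.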

Chain of Sigma non-opioid intracellular receptor 1 (Q99720 whole entry): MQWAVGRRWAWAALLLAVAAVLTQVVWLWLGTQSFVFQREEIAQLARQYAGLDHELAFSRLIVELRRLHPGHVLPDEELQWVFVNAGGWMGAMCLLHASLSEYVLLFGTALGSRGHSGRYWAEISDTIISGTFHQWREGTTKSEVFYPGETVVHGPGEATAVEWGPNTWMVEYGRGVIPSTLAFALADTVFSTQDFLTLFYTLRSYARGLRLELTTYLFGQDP

Ki: 16 nM
Compound: O=C(c1c2c(nn1-c1ccc(F)cc1)CCC(NCc1ccc(F)cc1)C2)N1CCCCC1 (stereo unspecified)
